Laboratory results published in ChEMBL document CHEMBL3352026, “Structure-activity relationship of highly potent galactonoamidine inhibitors toward β-galactosidase (Aspergillus oryzae)” (J Med Chem, 2014).

Experiments:
Beta-galactosidase = target: T1, Beta-galactosidase (Aspergillus oryzae, UniProt Q2U7N3); assay: Inhibition of Aspergillus oryzae beta-galactosidase using 2-chloro-4-nitrophenyl beta-Dgalactopyranoside as substrate by spectrophotometry
T1 sequence (Q2U7N3 whole entry): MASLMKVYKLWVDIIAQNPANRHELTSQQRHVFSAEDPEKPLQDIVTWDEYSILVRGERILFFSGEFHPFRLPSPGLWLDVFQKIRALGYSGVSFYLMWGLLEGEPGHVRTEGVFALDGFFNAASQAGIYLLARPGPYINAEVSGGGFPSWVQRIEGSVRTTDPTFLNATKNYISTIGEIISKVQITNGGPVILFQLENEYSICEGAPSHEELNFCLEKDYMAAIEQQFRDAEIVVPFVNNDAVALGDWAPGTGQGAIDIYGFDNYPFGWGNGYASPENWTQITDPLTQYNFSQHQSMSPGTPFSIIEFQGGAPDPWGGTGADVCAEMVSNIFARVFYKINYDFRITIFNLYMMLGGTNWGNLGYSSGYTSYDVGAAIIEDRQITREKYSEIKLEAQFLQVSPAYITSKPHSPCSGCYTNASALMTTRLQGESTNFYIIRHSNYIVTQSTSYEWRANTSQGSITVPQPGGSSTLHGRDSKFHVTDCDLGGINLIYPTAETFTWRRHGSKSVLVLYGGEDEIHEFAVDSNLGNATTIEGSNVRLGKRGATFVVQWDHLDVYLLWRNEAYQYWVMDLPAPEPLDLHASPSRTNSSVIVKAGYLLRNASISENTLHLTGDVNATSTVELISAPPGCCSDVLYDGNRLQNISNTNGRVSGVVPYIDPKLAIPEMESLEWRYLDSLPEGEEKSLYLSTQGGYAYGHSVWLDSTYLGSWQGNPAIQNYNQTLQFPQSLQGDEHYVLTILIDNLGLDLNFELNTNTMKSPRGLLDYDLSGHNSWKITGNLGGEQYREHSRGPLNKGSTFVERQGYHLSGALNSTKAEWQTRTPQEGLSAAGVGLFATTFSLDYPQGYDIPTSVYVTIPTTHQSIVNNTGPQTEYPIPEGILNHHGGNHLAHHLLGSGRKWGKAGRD
Summary of the method: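 Dextrin-stabilised lyophilised A. oryzae enzyme in 50 mM acetate, pH 5.00, 30 °C, 100 μL. Substrate plus inhibitor preincubated 30 min before enzyme addition. 2-chloro-4-nitrophenolate read at 405 nm. […] For IC50, substrate was fixed, inhibitor 5 × 10⁻⁴–50 μM, read at 60 min against blanks, in duplicate.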

[1] = Inhibition of Caldicellulosiruptor saccharolyticus beta-glucosidase
[2] = Inhibition of almond beta-glucosidase; design: species or system Prunus dulcis
[3] = Inhibition of Aspergillus niger beta-glucosidase

Row | SMILES | IC50 (Beta-galactosidase) [µM] | Ki (Beta-galactosidase) [µM] | other results
1 | CCCCCCC/N=C1\N[C@H](CO)[C@H](O)[C@H](O)[C@H]1O | 0.107 | 0.0108 | 
2 | CC(C)(C)c1ccc(C/N=C2\N[C@H](CO)[C@H](O)[C@H](O)[C@H]2O)cc1 |  | 0.0206 | 
3 | OC[C@H]1N/C(=N\Cc2cccc(F)c2)[C@H](O)[C@@H](O)[C@H]1O |  | 0.0203 | 
4 | OC[C@H]1N/C(=N\Cc2ccc(F)cc2)[C@H](O)[C@@H](O)[C@H]1O |  | 0.0101 | 
5 | OC[C@H]1N/C(=N\CC2CCCCC2)[C@H](O)[C@@H](O)[C@H]1O | 0.022 | 0.0113 | 
6 | CCCCCCCCCCCC/N=C1\N[C@H](CO)[C@H](O)[C@H](O)[C@H]1O |  | 0.0484 | 
7 | OC[C@H]1N/C(=N\C2CC2)[C@H](O)[C@@H](O)[C@H]1O |  | 0.0319 | 
8 | OC[C@H]1N/C(=N\CCCc2ccccc2)[C@H](O)[C@@H](O)[C@H]1O | 0.036 | 0.0086 | 
9 | OC[C@H]1N/C(=N\Cc2ccccc2F)[C@H](O)[C@@H](O)[C@H]1O |  | 0.0161 | 
10 | Cc1ccccc1C/N=C1\N[C@H](CO)[C@H](O)[C@H](O)[C@H]1O |  | 0.0236 | 
11 | OC[C@H]1N/C(=N\C2CCCCC2)[C@H](O)[C@@H](O)[C@H]1O | 4.8 | 0.602 | 
12 | OC[C@H]1N/C(=N\CC2CC2)[C@H](O)[C@@H](O)[C@H]1O | 0.00086 | 0.0095 | 
13 | OC[C@H]1N/C(=N/CCc2ccccc2)[C@H](O)[C@@H](O)[C@H]1O |  |  | Ki [1]: ≤ 0.0012 µM; Ki [2]: ≤ 0.0012 µM; Ki [3]: ≤ 0.0012 µM
14 | COc1ccc(C/N=C2\N[C@H](CO)[C@H](O)[C@H](O)[C@H]2O)cc1 |  | 0.0171 | 
15 | CCC/N=C1\N[C@H](CO)[C@H](O)[C@H](O)[C@H]1O |  | 0.149 | 
16 | OC[C@H]1N/C(=N\Cc2ccc(C(F)(F)F)cc2)[C@H](O)[C@@H](O)[C@H]1O |  | 0.0157 | 
17 | OC[C@H]1N/C(=N\CC2CCCCCC2)[C@H](O)[C@@H](O)[C@H]1O | 0.036 | 0.0063 | 
18 | N=C1N[C@H](CO)[C@H](O)[C@H](O)[C@H]1O |  | 0.15 | 
19 | Cc1ccc(C/N=C2\N[C@H](CO)[C@H](O)[C@H](O)[C@H]2O)cc1 | 0.036 | 0.008 | 
20 | OC[C@H]1N/C(=N\Cc2ccccc2)[C@H](O)[C@@H](O)[C@H]1O |  | 0.0211 | 
21 | Cc1cccc(C/N=C2\N[C@H](CO)[C@H](O)[C@H](O)[C@H]2O)c1 |  | 0.0294 | 
22 | O=C1N[C@H](CO)[C@H](O)[C@H](O)[C@H]1O |  | 0.615 | 
23 | CCCCC(CC)/N=C1\N[C@H](CO)[C@H](O)[C@H](O)[C@H]1O (stereo partly drawn) | 0.022 | 0.0078 | 
